This is a sample that favours compounds with a hit; in the whole collection about 2.9% have one here.
FID counter: compounds displacing fluorescent DNA intercalator, primary screen, artefact control for HCV NS3 helicase inhibitor project, biochemical, FID fluorescence; DNA fluorescent intercalator displacement; inhibition, % at 7.9 µM; 290,000 tested, 0.17% active; AID 1845, 2009; in the data active = inhibition above about 37%;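 note: 0% = vehicle and 100% = reference compound; higher means more ethidium bromide displaced from hairpin DNA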
NALP1 inh: NALP1 inflammasome inhibitors in reconstituted yeast, colorimetric, S. cerevisiae, triplicate retest | inhibition, % at 10 µM | 280,000 tested, 0.61% active | S. cerevisiae NALP1/ASC/caspase-1 growth, X-gal OD620, 72 h; in the data active = inhibition mostly above about 24%, no sharp cut-off; inactive = mostly below about 32%
UBC9 SUMO inh: inhibitors of in vitro SUMOylation cascade, primary screen, biochemical, HTRF, uHTS; SUMO-conjugating enzyme UBC9 (Homo sapiens), P63279; HTRF SUMOylation assay, SAE1/SAE2 + UBC9; inhibition, % at 35 µM; 290,000 tested, 0.36% active; AID 2006, 2009; in the data active = inhibition above about 50%, passing the limit was not always enough
Target sequence (P63279 whole entry, looked up): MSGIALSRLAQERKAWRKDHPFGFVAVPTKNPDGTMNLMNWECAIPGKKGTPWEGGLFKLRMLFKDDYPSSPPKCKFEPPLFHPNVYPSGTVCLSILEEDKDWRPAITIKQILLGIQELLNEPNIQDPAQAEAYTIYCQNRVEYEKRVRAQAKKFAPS
VIM-2 inh: VIM-2 metallo-beta-lactamase inhibitors, primary screen, biochemical, epi-absorbance readout, Pseudomonas aeruginosa enzyme; inhibition, % at 5.6 µM; 290,000 tested, 0.89% active; AID 1527, 2009; purified VIM-2, nitrocefin hydrolysis, epi-absorbance fluorescence;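 active = inhibition above the mean of all tested compounds plus 3 SD, cutoff set per screening run, cut at about 7.5% in these data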;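 note: red hydrolysis product quenches plate fluorescence so inhibitors raise well fluorescence; 0% = enzyme with DMSO and 100% = DMSO without enzyme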
IMP-1 inhibitor: IMP-1 metallo-beta-lactamase inhibitors, primary screen, biochemical, epi-absorbance readout, Pseudomonas aeruginosa enzyme; AID 1556, 2009; 290,000 tested, 0.45% active; metallo-beta-lactamase IMP-1 (Pseudomonas aeruginosa); purified IMP-1, nitrocefin hydrolysis, epi-absorbance fluorescence; inhibition, % at 5.6 µM;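 active = inhibition above the mean plus 3 SD of all compounds in the same screening run, cut at about 4.5% in these data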;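 note: 0% = IMP-1 with DMSO and 100% = DMSO wells lacking enzyme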
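system = purified recombinant IMP-1 beta-lactamase | amount = 0.2 nM IMP-1, as dispensed | medium = HEPES buffer pH 7.1 with ZnSO4 and Brij 35 | times = 25 °C, 15 min preincubation, 25 min reaction | detection = plate fluorescence quenching by hydrolysis product, ex 480/em 530 nm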
Mot1-301 SUMO: yeast Mot1-301 growth rescue at high temperature, primary screen, SUMOylation pathway inhibitor project, S. cerevisiae, ATP luminescence, 38.5C; AID 2716, 2010; growth rescue, % at 18.8 µM; 320,000 tested, 1% active; S. cerevisiae Mot1-301 growth rescue; percent above DMSO median, 100 means doubled;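 active = every valid replicate shows activation above 250% relative to neutral control wells; inactive = the rest, any valid replicate at or below 250%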;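 note: OY570 slx delta 5 strain wells were the positive control but not used for scaling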
Numbers without * were called inactive; i = inactive; . = no result given.

SMILES | FID counter | NALP1 inh | UBC9 SUMO inh | VIM-2 inh | IMP-1 inhibitor | Mot1-301 SUMO
O=C(Cn1ncc2c([nH]c3ccccc32)c1=O)NCC1CCN(Cc2ccc(F)cc2)CC1 | 11 | 29* | 5 | 0 | -1 | 26
O=C(NCc1ccco1)c1ccc(N2CCCCC2)c([N+](=O)[O-])c1 | -7 | 46 | 22 | 0 | -2 | 812*
COc1ccc(N2CCN(C(=O)CCCn3c(=O)c4cccn4c4cccnc43)CC2)cc1 | -32 | -6 | 11 | 0 | -2 | -11
COc1ccc(OC)c(N2CC(O)(c3cccs3)[N+]3=C2SCCC3)c1 (stereo not drawn) | 11 | -3 | 8 | 8.2* | -1 | .
CN1CCN(S(=O)(=O)c2ccc(Br)s2)CC1 | -2 | -3 | -25 | -2 | -2 | -18
CCc1nn(CC(=O)NC(C)CCc2ccccc2)c(=O)c2cc3cc(F)ccc3n12 (stereo not drawn) | -9 | 17 | 51* | -4 | -3 | 7
O=C(CSc1nc2ccccc2o1)N/N=C/c1ccco1 | -14 | 0 | -6 | -1 | -2 | -6
COc1ccc(C(C[N+](=O)[O-])c2c(C)[nH]c3ccccc23)cc1OC (stereo not drawn) | -1 | 44 | 19 | 0 | 13* | 65
Cc1ccccc1NC(=O)c1c(C)cc(=O)oc1C | -2 | . | 8 | -4 | -2 | -1
Cc1cc(CSc2ccccc2)ccc1NC(=O)COc1ccccc1C | 0 | 23 | -7 | -4 | -3 | 2
O=C(NC1CCCCCCC1)c1ccc(Br)o1 | -7 | 6 | -5 | -1 | -2 | 21
CCOC(=O)N1CCN(C(=O)Cn2ncc3c2-c2ccccc2OC3)CC1 | -14 | 29 | 13 | -4 | -5 | 357*
Cc1cccc(C)c1OCC(O)CN1CCC(CN2C(=O)c3cccc4cccc(c34)C2=O)CC1 (stereo not drawn) | 11 | 43* | -24 | 7 | -3 | -22
CCOC(=O)c1nn(-c2ccccc2)c(=O)c2c(N)scc12 | 3 | 12 | 26 | 5 | -3 | 332*
C(=N\Nc1ccc(-n2ccnc2)nn1)/c1ccccc1 | -4 | 44* | 19 | 0 | -1 | -22
COC(=O)c1c(-c2ccc(OC)cc2)oc2ccc(-c3ccc(OC)nc3)cc12 | -2 | 13 | 7 | 1 | -2 | -14
CC(Oc1cc2oc(=O)c3c(c2cc1Cl)CCC3)C(=O)NCc1cccnc1 (stereo not drawn) | -36 | -4 | -3 | 11* | -3 | 14
COc1ccc(/C=N/NS(=O)(=O)c2ccc(F)cc2)cc1CN1CCSCC1 | 1 | 30* | 18 | -3 | -3 | -1
O=C(COC(=O)c1cc2ccccc2oc1=O)Nc1ccc(F)cc1F | 1 | 12 | 23 | 0 | -1 | -10
Cc1ccc(C(=O)n2c(-c3ccccc3)cnc2SCC(=O)Nc2ccc(C)cc2C)cc1 | -11 | 28 | -15 | -2 | -2 | 2
N=c1c(C(=O)NCC2CCCO2)cc2c(=O)n3ccccc3nc2n1Cc1cccnc1 (stereo not drawn) | 2 | 10 | 33 | 8.0* | -1 | -27
COc1ccc(NS(=O)(=O)c2ccc3nc(COc4ccc(C#N)cc4)[nH]c3c2)cc1 | -1 | 13 | 1 | -1 | -1 | -13
O=C1/C(=C/C=C/c2ccco2)SC(=S)N1NS(=O)(=O)c1ccccc1 | 1 | . | 60* | 1 | -2 | 108
C=CCn1c(SCC(=O)N2CCCC2)nc2c([nH]c3ccccc32)c1=O | -39 | 7 | 14 | 3 | -2 | -13
O=C(COC(=O)c1ccc([N+](=O)[O-])o1)Nc1ccc(Br)cc1F | . | . | . | . | . | 337*
SMILES | FID counter | NALP1 inh | UBC9 SUMO inh | VIM-2 inh | IMP-1 inhibitor | Mot1-301 SUMO
CC(Oc1cc2oc(=O)c3c(c2cc1Cl)CCCC3)C(=O)NCc1cccnc1 (stereo not drawn) | -41 | 19 | 3 | 7 | -1 | -10
COc1ccc(C(C[N+](=O)[O-])c2c(C)[nH]n(-c3ccccc3)c2=O)cc1 (stereo not drawn) | -2 | 45* | 87* | 6 | -2 | 155
Cc1ccc(-c2nc3cc(N)ccc3o2)cc1 | -5 | 27 | 52* | -3 | -2 | 35
COc1ccc(-c2n[nH]c(=S)n2Cc2ccccc2)cc1OC | -18 | -5 | -1 | 7.8* | -1 | -4
O=C(O)c1c2c(nc3ccccc13)CCCCC2 | 4 | 27 | -19 | 0 | 0 | -10
CCN(CC)CCNC(=O)CSc1c2c(nc3cc(Cl)ccc13)CCCC2 | 12 | 14 | -24 | 8.4* | -1 | 31
CCC(CC)c1nnc(NC(=O)c2cc(C(=O)OC)cc([N+](=O)[O-])c2)s1 | -7 | 34 | 13 | -4 | -2 | 400*
CCC1(C)Cc2c(sc3nc(SC)[nH]c(=S)c23)CO1 (stereo not drawn) | -11 | 6 | 14 | 8.1* | -4 | -3
Cc1ccsc1/C=N/NC(=O)c1nnn(-c2nonc2N)c1CSc1ccccc1 | -12 | 18 | 2 | -2 | -2 | 2
COC(=O)C1Sc2[nH]c(=O)sc2C2c3ccccc3OC(=O)C12 (stereo not drawn) | -9 | 1 | -4 | -1 | 1 | 15
Cc1ccc(-c2nc(N3CCN(C)CC3)c3ccccc3n2)cc1 | 29 | 4 | -14 | 0 | -2 | 0
CN(C)CCNc1ncnc2c1sc1nc(-c3ccccc3)c3c(c12)CCCC3 | 17 | 45* | 2 | 1 | -2 | -18
CN(C)S(=O)(=O)c1ccc(C(=O)NCc2nnc(SCC(=O)N3CCCC3)o2)cc1 | -11 | 11 | 7 | 1 | -1 | 0
CCn1c(-c2ccco2)n[nH]c1=S | 0 | -3 | 27 | 4 | -1 | 6
Cc1ccc(N2C(=O)CC(Sc3ccccc3C(=O)O)C2=O)cc1C (stereo not drawn) | -1 | 36* | 7 | -1 | -2 | -6
CC(NC(=O)c1cc(-c2ccncc2)nc2ccc(Cl)cc12)C1CCCO1 (stereo not drawn) | -35 | 3 | 0 | -1 | -1 | 341*
S=c1[nH]nc(C2CCCCC2)n1Cc1ccccc1 | -18 | -1 | 10 | 9.3* | -3 | -4
Cc1cc(=O)n2nc(N3CCC(C(=O)NCc4ccccc4)CC3)sc2n1 | -22 | -4 | -7 | -3 | -4 | 92
COc1cccc2sc3ccc(NCc4ccc5c(c4)OCO5)cc3c(=O)c12 | -14 | 0 | 21 | 9.2* | -2 | 113
COCCCN1C(=O)c2ccc(C(=O)N3CCN(c4ccccc4OC)CC3)cc2C1=O | -48 | 11 | 23 | -2 | -2 | 6
CCC(=O)c1ccc(/C=C/c2nc3ccccc3n2C)o1 | -12 | 5 | 62* | -1 | -3 | -13
COC(=O)C(C)NC(=O)CNS(=O)(=O)c1ccc(F)cc1 (stereo not drawn) | 2 | 15 | 5 | -3 | -2 | 44
